Laboratory results as given in ChEMBL document CHEMBL1139778, “Synthesis and biological evaluation of cinnamyl compounds as potent antitumor agents” (Bioorg Med Chem Lett, 2007).
Blank lines part the entries; values can stand above or below the molecule they belong to. Calls of active or inactive are those of the source. The calls are words filed in the database; no cut-off is given here.

Assays:
[1] = tested on: SW-620; test: Antitumor activity against human SW620 cells in nude mouse assessed as tumor volume on day 7 at 50 mg/kg, […]; format: functional; conditions: route intraperitoneal
[2] = tested on: SW-620; test: Antitumor activity against human SW620 cells in nude mouse assessed as tumor volume on day 12 at 50 mg/kg, […]; format: functional; conditions: route intraperitoneal
[3] = tested on: SW-620; test: Antitumor activity against human SW620 cells in nude mouse assessed as tumor volume on day 9 at 50 mg/kg, […]; format: functional; conditions: route intraperitoneal
[4] = tested on: SW-620; test: Antitumor activity against human SW620 cells in nude mouse assessed as tumor volume on day 14 at 50 mg/kg, ip for 20 days; format: organism-based; parameters: dose 50 mg/kg, route intraperitoneal; conditions: in vivo
Method in brief: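 SW620 human colon adenocarcinoma cells (3 × 10⁷ cells/mL) implanted subcutaneously in right flank of nude mice on day 0. Compound in 0.5% Tween 80 given ip at 50 mg/kg per day; vehicle control and doxifluridine 50 mg/kg reference; 8 mice per group. Tumor volume estimated as length × width × height/2; mice sacrificed on day 14.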

[5] = tested on: SW-620; test: Antitumor activity against human SW620 cells in nude mouse assessed as tumor volume on day 5 at 50 mg/kg, […]; format: functional; conditions: route intraperitoneal
[6] = Growth inhibition of human […] cells after 24 hrs by ELISA; format: functional
[7] = tested on: HCT-116; test: Growth inhibition of human HCT116 cells after 24 hrs by ELISA; format: functional; conditions: HCT-116, 24 h
[8] = tested on: NCI-H23; test: Growth inhibition of human NCI-H23 cells after 24 hrs by ELISA; format: functional; conditions: NCI-H23, 24 h
[9] = tested on: A549; test: Growth inhibition of human A549 cells after 24 hrs by ELISA; format: functional; conditions: A549, 24 h
[10] = tested on: SK-OV-3; test: Growth inhibition of human SKOV3 cells after 24 hrs by ELISA; format: functional; conditions: SK-OV-3, 24 h
[11] = tested on: SW-620; test: Cell cycle arrest in human SW620 cells assessed as accumulation at subG1 phase at 40 uM after 24 hrs by flow cytometry; format: functional
Method in brief: (§1)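 After treatment, cells harvested at 24 h, trypsinized, washed with PBS, fixed overnight in ice-cold 70% EtOH, then treated with RNase A 100 µg/mL at 37 °C for 30 min. Stained with propidium iodide (final 50 µg/mL). DNA content of 20,000 fixed cells read by flow cytometry (FACScalibur); phase distribution from cell cycle modelling.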

[12] = tested on: SW-620; test: Cell cycle arrest in human SW620 cells assessed as accumulation at subG1 phase at 30 uM after 24 hrs by flow cytometry; format: functional; method in brief: as §1
[13] = tested on: SW-620; test: Cell cycle arrest in human SW620 cells assessed as accumulation at G2/M phase at 20 uM after 24 hrs by flow cytometry; format: functional; method in brief: as §1
[14] = tested on: HCT-116; test: Cell cycle arrest in human HCT116 cells assessed as accumulation at S phase at 20 uM after 24 hrs by flow cytometry; format: functional; method in brief: as §1
[15] = tested on: HCT-116; test: Cell cycle arrest in human HCT116 cells assessed as accumulation at G2/M phase at 40 uM after 24 hrs by flow cytometry; format: functional; method in brief: as §1
[16] = tested on: SW-620; test: Cell cycle arrest in human SW620 cells assessed as accumulation at S phase at 30 uM after 24 hrs by flow cytometry; format: functional; method in brief: as §1
[17] = tested on: HCT-116; test: Induction of caspase 3 cleavage in human HCT116 cells at 20 uM after 24 hrs; format: functional, cell-based
Method in brief: (§2)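 HCT116 cells treated for 24 h, lysed in RIPA buffer; 40 µg lysate resolved by 15% SDS–PAGE, blotted to PVDF, blocked in 5% milk/TBS-T. Primary antibodies 2 h at room temperature, HRP goat anti-rabbit secondary, chemiluminescent detection on X-ray film for PARP and caspase-3 cleavage.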

[18] = tested on: SW-620; test: Cell cycle arrest in human SW620 cells assessed as accumulation at S phase at 20 uM after 24 hrs by flow cytometry; format: functional; method in brief: as §1
[19] = tested on: HCT-116; test: Cell cycle arrest in human HCT116 cells assessed as accumulation at S phase at 30 uM after 24 hrs by flow cytometry; format: functional; method in brief: as §1
[20] = tested on: HCT-116; test: Cell cycle arrest in human HCT116 cells assessed as accumulation at G2/M phase at 20 uM after 24 hrs by flow cytometry; format: functional; method in brief: as §1
[21] = tested on: HCT-116; test: Induction of PARP cleavage in human HCT116 cells at 20 uM after 24 hrs; format: functional, cell-based; method in brief: as §2
[22] = tested on: HCT-116; test: Cell cycle arrest in human HCT116 cells assessed as accumulation at subG1 phase at 40 uM after 24 hrs by flow cytometry; format: functional; method in brief: as §1
[23] = tested on: SW620 (human colon adenocarcinoma); test: Induction of apoptosis in human SW620 cells at 30 uM after 24 hrs
[24] = tested on: SW-620; test: Cell cycle arrest in human SW620 cells assessed as accumulation at G2/M phase at 40 uM after 24 hrs by flow cytometry; format: functional; method in brief: as §1
[25] = tested on: HCT-116; test: Cell cycle arrest in human HCT116 cells assessed as accumulation at S phase at 40 uM after 24 hrs by flow cytometry; format: functional; method in brief: as §1
[26] = tested on: SW-620; test: Cell cycle arrest in human SW620 cells assessed as accumulation at S phase at 40 uM after 24 hrs by flow cytometry; format: functional; method in brief: as §1
[27] = tested on: HCT-116; test: Cell cycle arrest in human HCT116 cells assessed as accumulation at subG1 phase at 30 uM after 24 hrs by flow cytometry; format: functional; method in brief: as §1
[28] = tested on: SW-620; test: Cell cycle arrest in human SW620 cells assessed as accumulation at G0/G1 phase at 30 uM after 24 hrs by flow cytometry; format: functional; method in brief: as §1
[29] = tested on: HCT-116; test: Cell cycle arrest in human HCT116 cells assessed as accumulation at subG1 phase at 20 uM after 24 hrs by flow cytometry; format: functional; method in brief: as §1
[30] = tested on: HCT-116; test: Cell cycle arrest in human HCT116 cells assessed as accumulation at G0/G1 phase at 20 uM after 24 hrs by flow cytometry; format: functional; method in brief: as §1
[31] = tested on: SW-620; test: Cell cycle arrest in human SW620 cells assessed as accumulation at subG1 phase at 20 uM after 24 hrs by flow cytometry; format: functional; method in brief: as §1
[32] = tested on: SW-620; test: Cell cycle arrest in human SW620 cells assessed as accumulation at G0/G1 phase at 40 uM after 24 hrs by flow cytometry; format: functional; method in brief: as §1
[33] = tested on: SW-620; test: Cell cycle arrest in human SW620 cells assessed as accumulation at G2/M phase at 30 uM after 24 hrs by flow cytometry; format: functional; method in brief: as §1
[34] = tested on: HCT-116; test: Cell cycle arrest in human HCT116 cells assessed as accumulation at G2/M phase at 30 uM after 24 hrs by flow cytometry; format: functional; method in brief: as §1
[35] = tested on: HCT-116; test: Cell cycle arrest in human HCT116 cells assessed as accumulation at G0/G1 phase at 30 uM after 24 hrs by flow cytometry; format: functional; method in brief: as §1
[36] = tested on: HCT-116; test: Cell cycle arrest in human HCT116 cells assessed as accumulation at G0/G1 phase at 40 uM after 24 hrs by flow cytometry; format: functional; method in brief: as §1
[37] = tested on: SW-620; test: Cell cycle arrest in human SW620 cells assessed as accumulation at G0/G1 phase at 20 uM after 24 hrs by flow cytometry; format: functional; method in brief: as §1

SMILES: C[C@H]1O[C@@H](n2cc(F)c(=O)[nH]c2=O)[C@H](O)[C@@H]1O [DOXIFLURIDINE]
Activity [1]: 15 mm3 | Activity [2]: 77.9 mm3 | Activity [3]: 41.4 mm3 | Activity [4]: 120.7 mm3 | Activity [5]: 3.8 mm3

SMILES: CN1CCN(C(=O)ONC(=O)/C=C/c2ccccc2OC(=O)c2ccccc2)CC1
GI50 [6]: 89.3 µM | GI50 [7]: 40.4 µM | GI50 [8]: 45.2 µM | GI50 [9]: > 100 µM | GI50 [10]: > 100 µM

SMILES: CO/N=C/C=C/c1ccccc1OC(=O)c1ccccc1
GI50 [6]: > 100 µM | GI50 [7]: > 100 µM | GI50 [8]: > 100 µM | GI50 [9]: > 100 µM | GI50 [10]: > 100 µM

SMILES: CN1CCN(C(=O)/C=C/c2ccccc2OC(=O)c2ccccc2)CC1
GI50 [6]: > 100 µM | GI50 [7]: > 100 µM | GI50 [8]: > 100 µM | GI50 [9]: > 100 µM | GI50 [10]: > 100 µM

SMILES: O=C(Cl)/C=C/c1ccccc1OC(=O)c1ccccc1
GI50 [6]: > 100 µM | GI50 [7]: > 100 µM | GI50 [8]: > 100 µM | GI50 [9]: > 100 µM | GI50 [10]: > 100 µM

The next lines start with results.

GI50 [7]: 15.3 µM | GI50 [8]: 26.9 µM | GI50 [9]: 53.5 µM | GI50 [10]: 48.8 µM
SMILES: COc1ccccc1/C=C/C(=O)NO
GI50 [6]: 16.8 µM

GI50 [7]: 16.8 µM | GI50 [8]: 27.8 µM | GI50 [9]: 55.2 µM | GI50 [10]: 50.4 µM
SMILES: O=C(/C=C/c1ccccc1O)NO
GI50 [6]: 49.8 µM

GI50 [7]: 13.6 µM | GI50 [8]: 18.2 µM | GI50 [9]: 8.8 µM | GI50 [10]: 12.9 µM
SMILES: O=C(/C=C/c1ccccc1OC(=O)c1ccccc1)NOC(=O)c1ccccc1
GI50 [6]: 3.2 µM

GI50 [7]: 11.2 µM | GI50 [8]: 17.5 µM | GI50 [9]: 44.9 µM | GI50 [10]: 35.3 µM
SMILES: O=C(/C=C/c1ccccc1OC(=O)c1ccccc1)NO
GI50 [6]: 20.2 µM

GI50 [7]: 12.5 µM | Activity [4]: 89 mm3 | GI50 [8]: 12.9 µM | GI50 [9]: 25.2 µM | GI50 [10]: 12.7 µM
SMILES: O=C(/C=C/c1ccccc1OC(=O)c1ccccc1)NOC(=O)N1CCOCC1
Activity [11]: 12.7% | Activity [12]: 3.5% | GI50 [6]: 5.8 µM | Activity [13]: 22.33% | Activity [14]: 22.05% | Activity [15]: 42.06% | Activity [16]: 26.12% | Activity [1]: 4.3 mm3 | Activity [17]: Active | Activity [2]: 45 mm3 | Activity [18]: 27.79% | Activity [19]: 20.39% | Activity [3]: 17.3 mm3 | Activity [5]: 1.4 mm3 | Activity [20]: 35.23% | Activity [21]: Active | Activity [22]: 36.83% | Activity [23]: Active | Activity [24]: 40.14% | Activity [25]: 26.88% | Activity [26]: 26.52% | Activity [27]: 39.14% | Activity [28]: 46.46% | Activity [29]: 32.36% | Activity [30]: 42.72% | Activity [31]: 3.03% | Activity [32]: 33.34% | Activity [33]: 26.41% | Activity [34]: 38.22% | Activity [35]: 41.4% | Activity [36]: 31.06% | Activity [37]: 48.88%

GI50 [7]: 21.3 µM | GI50 [8]: 26.3 µM | GI50 [9]: 30.2 µM | GI50 [10]: 16.8 µM
SMILES: CC(=O)ONC(=O)/C=C/c1ccccc1OC(=O)c1ccccc1
GI50 [6]: 18.6 µM
